Measured values published in ChEMBL document CHEMBL1128394, “Hydroxamic acids as potent inhibitors of endothelin-converting enzyme from human bronchiolar smooth muscle” (J Med Chem, 1995).
Where “and” joins values, the source holds several entries; their conditions need not be identical. Identical values can stand only once. Residues, ends and D or L forms follow the SMILES beside them. *: point of attachment. Cbz = O=C(OCc1ccccc1)*; NHOH = ON*

Columns and labels:
[1] = biological target: T1, Endothelin-converting enzyme 1 (Homo sapiens, UniProt P42892); assay: Inhibitory activity against human bronchiolar smooth muscle Endothelin-converting enzyme 1; format: tissue-based, Muscle tissue
T1 sequence (P42892 whole entry): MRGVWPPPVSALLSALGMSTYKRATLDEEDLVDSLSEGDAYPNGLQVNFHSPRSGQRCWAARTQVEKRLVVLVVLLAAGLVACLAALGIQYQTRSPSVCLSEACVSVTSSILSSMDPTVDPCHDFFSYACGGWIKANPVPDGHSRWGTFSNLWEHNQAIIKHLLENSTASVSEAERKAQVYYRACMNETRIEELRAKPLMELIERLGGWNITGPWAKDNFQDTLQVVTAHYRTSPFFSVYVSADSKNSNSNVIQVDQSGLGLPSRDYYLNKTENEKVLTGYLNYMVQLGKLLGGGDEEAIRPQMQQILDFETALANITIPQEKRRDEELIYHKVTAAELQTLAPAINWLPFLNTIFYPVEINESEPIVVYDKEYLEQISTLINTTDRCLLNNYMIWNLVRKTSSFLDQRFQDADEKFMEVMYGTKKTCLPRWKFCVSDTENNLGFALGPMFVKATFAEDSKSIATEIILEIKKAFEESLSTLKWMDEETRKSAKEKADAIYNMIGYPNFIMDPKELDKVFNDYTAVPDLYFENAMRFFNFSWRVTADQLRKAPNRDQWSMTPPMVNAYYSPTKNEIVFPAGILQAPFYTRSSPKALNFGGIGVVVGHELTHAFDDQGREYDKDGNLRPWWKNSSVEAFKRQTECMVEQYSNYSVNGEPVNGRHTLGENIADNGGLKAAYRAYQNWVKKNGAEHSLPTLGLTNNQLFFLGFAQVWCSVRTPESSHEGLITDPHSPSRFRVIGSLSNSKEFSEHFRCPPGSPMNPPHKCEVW
How it was run: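 Enzyme purified from cultured human bronchiolar smooth muscle cell membranes (octyl glucoside solubilization, ion exchange, gel filtration). Preincubated 30 min at 37 °C with inhibitor (in DMSO), then 3 μM human big ET-1 (final) added. Run 4–5 h at 37 °C in 50 mM Na-MOPS pH 7.2, 150 mM NaCl, 30 μM CaCl2, amastatin, PMSF. Stopped with EDTA. ET-1 quantified by reverse-phase HPLC with fluorescence.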

Neprilysin [2] = biological target: T2, Neprilysin (Oryctolagus cuniculus, UniProt P08049); assay: Inhibitory activity against big ET-1 of Neutral endopeptidase
T2 sequence (P08049 whole entry): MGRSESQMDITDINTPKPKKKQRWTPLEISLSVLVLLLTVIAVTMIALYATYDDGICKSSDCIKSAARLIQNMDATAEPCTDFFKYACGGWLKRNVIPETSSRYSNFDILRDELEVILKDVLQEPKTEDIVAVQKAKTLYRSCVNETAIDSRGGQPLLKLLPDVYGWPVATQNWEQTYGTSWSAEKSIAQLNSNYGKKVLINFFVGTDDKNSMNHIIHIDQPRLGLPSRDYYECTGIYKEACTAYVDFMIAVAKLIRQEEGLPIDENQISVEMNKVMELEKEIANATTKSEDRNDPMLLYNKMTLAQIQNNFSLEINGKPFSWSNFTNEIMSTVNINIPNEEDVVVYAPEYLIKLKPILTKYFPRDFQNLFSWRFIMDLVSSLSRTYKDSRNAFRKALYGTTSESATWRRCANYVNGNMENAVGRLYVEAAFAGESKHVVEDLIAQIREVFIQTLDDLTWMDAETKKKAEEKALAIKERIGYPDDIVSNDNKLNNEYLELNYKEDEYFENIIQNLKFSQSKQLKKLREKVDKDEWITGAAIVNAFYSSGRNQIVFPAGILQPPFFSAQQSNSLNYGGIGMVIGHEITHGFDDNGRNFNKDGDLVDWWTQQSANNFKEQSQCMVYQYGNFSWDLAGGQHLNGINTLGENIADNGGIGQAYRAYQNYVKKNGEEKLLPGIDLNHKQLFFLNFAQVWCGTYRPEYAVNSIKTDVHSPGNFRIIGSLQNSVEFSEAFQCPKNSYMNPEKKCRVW
How it was run: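 Soluble rabbit kidney neutral endopeptidase, run under the same conditions as the ECE assay: 30 min inhibitor preincubation at 37 °C, 3 μM human big ET-1, 4–5 h at 37 °C, pH 7.2 Na-MOPS buffer with NaCl and CaCl2. ET-1 formed was measured by reverse-phase HPLC with fluorescence detection. IC50 by least-squares curve fit.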

Neprilysin [3] = biological target: T2, Neprilysin; assay: Inhibitory activity against Leu-enkeph of Neutral endopeptidase
How it was run: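 Soluble rabbit kidney neutral endopeptidase preincubated 15 min with inhibitor. Tritiated [Leu]enkephalin as substrate. Reaction ran 10 min at 20 °C in 50 mM Tris-Cl pH 7.5.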

Thermolysin = biological target: T3, Thermolysin (Bacillus thermoproteolyticus, UniProt P00800); assay: Inhibitory activity against thermolysin with 0.5 uM [Leu5]-enkephalin (NEN)
T3 sequence (P00800 whole entry): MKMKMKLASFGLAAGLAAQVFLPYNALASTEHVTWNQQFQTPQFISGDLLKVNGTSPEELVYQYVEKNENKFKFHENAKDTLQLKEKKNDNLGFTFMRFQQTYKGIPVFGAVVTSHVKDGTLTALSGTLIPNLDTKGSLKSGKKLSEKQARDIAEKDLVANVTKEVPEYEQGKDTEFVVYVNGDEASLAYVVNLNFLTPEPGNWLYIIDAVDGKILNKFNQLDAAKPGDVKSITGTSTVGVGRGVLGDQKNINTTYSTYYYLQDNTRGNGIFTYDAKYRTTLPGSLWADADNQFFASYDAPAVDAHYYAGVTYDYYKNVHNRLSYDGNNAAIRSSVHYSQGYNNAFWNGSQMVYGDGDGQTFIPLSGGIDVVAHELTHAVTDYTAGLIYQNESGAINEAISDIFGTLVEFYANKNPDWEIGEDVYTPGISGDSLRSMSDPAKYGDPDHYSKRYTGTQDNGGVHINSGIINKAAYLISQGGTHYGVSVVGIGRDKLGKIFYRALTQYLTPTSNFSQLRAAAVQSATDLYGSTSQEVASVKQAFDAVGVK
How it was run: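 Thermolysin preincubated 15 min with inhibitor. Substrate 0.5 μM [3,5-3H-Tyr1][Leu]enkephalin. Reaction ran 10 min at 20 °C in 50 mM Tris-Cl pH 7.5.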

IC50 [1] | IC50 (Neprilysin [2]) | IC50 (Neprilysin [3]) | IC50 (Thermolysin) [nM] | Compound
3000 nM |  |  |  | O=C(O)CCNC(=O)CC(=O)NO
190 nM | 270 nM | 30 nM |  | CC(C)C(CC(=O)NO)C(=O)NCCC(=O)O (stereo not given)
6.8 nM | 8 nM | 3 nM |  | CC(C)C(C(=O)NO)C(=O)NCC(=O)O (stereo not given)
3000 nM |  |  |  | CC(C)C(CC(=O)NO)C(=O)NC(CC(N)=O)C(N)=O (stereo not given)
11 nM | 40 nM | 2 nM | 175 | CC(C)C[C@H](C(=O)NO)C(=O)N[C@@H](C)C(=O)NCC(N)=O
8 nM | 8 nM | 1 nM | 3 | C[C@H](NC(=O)[C@@H](CC(=O)NO)Cc1ccccc1)C(=O)O [KELATORPHAN]
150 nM | 750 nM | 170 nM |  | CC(C)C(CC(=O)NO)C(=O)NC(CC(N)=O)C(=O)O (stereo not given)
6500 nM |  |  |  | CC(C)C(CC(N)=O)C(=O)NCCC(=O)O (stereo not given)
0.01 nM | 1 nM | 2 nM | 1900 | CC(C)C(C(=O)NO)C(=O)NCCC(=O)O (stereo not given)

The remaining lines, values behind:

Compound | IC50 [1] | IC50 (Neprilysin [2]) | IC50 (Neprilysin [3]) | IC50 (Thermolysin) [nM]
CC(C)C(CNO)C(=O)NC(Cc1c[nH]c2ccccc12)C(=O)O (stereo not given) | 500 nM | 1000 nM | 950 nM | 
CCCCC[C@H](CC(=O)NO)C(=O)N[C@H](C(=O)N1CCC[C@H]1CO)C(C)C [ACTINONIN] | 4000 nM | 8200 nM |  | 
O=C(O)CNC(=O)C(CS)Cc1ccccc1 (stereo not given) [THIORPHAN] | 8 nM |  |  | 
CC(C)C(C(=O)NO)C(=O)NC(CC(N)=O)C(=O)O (stereo not given) | 3 nM | 20 nM | 1 nM | 
CC(C)C[C@H](NP(=O)(O)O[C@@H]1O[C@@H](C)[C@H](O)[C@@H](O)[C@H]1O)C(=O)N[C@@H](Cc1c[nH]c2ccccc12)C(=O)O [PHOSPHORAMIDON] |  | 2 nM | 6 nM | 33
CC(C)CC(C(=O)NOCc1ccccc1)C(=O)NC(Cc1c[nH]c2ccccc12)C(N)=O (stereo not given) | 10000 nM |  |  | 
CC(C)C(CC(=O)NO)C(=O)NC(Cc1c[nH]c2ccccc12)C(=O)O (stereo not given) | 17 nM and 40 nM | 30 nM and 40 nM | 5 nM and 18 nM | 2000
CC(C)C(CC(=O)NOCc1ccccc1)C(=O)NC(CC(N)=O)C(N)=O (stereo not given) | > 10000 nM |  |  | 
CC(C)C[C@H](NC(=O)[C@@H]1CCCN1C(=O)OCc1ccccc1)C(=O)NCC(=O)NO (Cbz-Pro-Leu-Gly-{NHOH}) | 33000 nM | 2300 nM |  | 
CC(C)CC(C(=O)NO)C(=O)NC(Cc1c[nH]c2ccccc12)C(N)=O (stereo not given) | 4.8 nM | 7 nM | 2 nM | 2
CC(C)C(C(=O)NO)C(=O)NC(Cc1c[nH]c2ccccc12)C(N)=O (stereo not given) | 1.2 nM | 3 nM | 2 nM | 9
CC(C)CC(C(=O)NO)C(=O)NC(Cc1c[nH]c2ccccc12)C(=O)O (stereo not given) | 0.25 nM | 0.07 nM | 0.03 nM | 5
CC(C)C(C(=O)NO)C(=O)NC(Cc1c[nH]c2ccccc12)C(=O)O (stereo not given) | 0.2 nM | 0.03 nM | 0.4 nM | 5
